# Source: PubChem BioAssay
# In the library only some 3% were active in any assay of this set; here they are far more common.
# NSD2 HMT inh: inhibitors of human histone methyltransferase NSD2 | NSD2 peptide methylation, AlphaScreen, 120 min | inhibition, % at 12.5 µM | hit rate 0.54% among 310,000; in the data active = inhibition above about 50%
# esBAF inh: blocks esBAF chromatin remodeling in mouse ES cells | reporter increase, % at 12.5 µM | AID 602393 | Bmi1-luciferase knock-in reporter, 24 h; 100% = twice the neutral-well signal | hit rate 2% among 350,000; in the data active = activation above about 40%;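 note: 0% = median of the plate's neutral control wells and 100% = double that signal; a rise in the Bmi1 reporter signal indicates esBAF inhibition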
# Wnt bcat act: activates Wnt/beta-catenin signaling in a reporter cell assay; activation, % at 9.35 µM; hit rate 1.2% among 300,000; activator, plate reader; in the data active = activation above about 30%, passing the limit was not always enough;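 note: 0% = neutral control wells and 100% = positive control wells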
# MITF act: activators of MITF-driven TRPM1 promoter activity in SK-MEL-5 cells. AID 588334. hit rate 0.75% among 300,000. SK-MEL-5 TRPM1-promoter luciferase, 24 h; % of positive control, neutral wells = 0. activation, % at 12.5 µM;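 active = mean activation of at least 80% with every replicate also reaching 80%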;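 note: 0% = neutral control wells and 100% = parthenolide positive control wells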
# CASP6 VEID inh: inhibitors of human caspase-6; P55212; purified caspase-6, Z-VEID-R110 cleavage fluorescence; inhibition, % at 12.5 µM; hit rate 0.53% among 350,000; AID 686996;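 active = mean inhibition across replicates at least about 35%, with every replicate also reaching that limit, limit read from the data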;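 note: 0% = median of neutral control wells and 100% = no fluorescence left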
# Xi reactivation: activators of X-chromosome reactivation in mouse fibroblasts. XiGFP mouse fibroblasts, % GFP-positive cells imaging, 3 d; cells co-treated with 5-aza-dC sensitizer; scaled so ellipticine positive control = 100%. activation, % at 7.58 µM. hit rate 0.055% among 360,000;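 active = mean normalized replicate activation at least 10% and every replicate at or above 10%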;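 note: 0% = median of on-plate neutral control wells and 100% = ellipticine 6 µM median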
#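 System: XiGFP fibroblasts, SV40-immortalized. Medium: DMEM plus 5-aza-dC sensitizer. Doses: single point. Timing: 3 d treatment, 15 min room-temperature fixation. Control set: ellipticine 6 µM.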
# Ring1 derepress: esBAF inhibition confirmed by Ring1 de-repression. shares compounds with esBAF inh. mouse ESC E14, Ring1 mRNA RT-qPCR fold change. fold change at 33 µM. 550 tested, under 10 active;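 active = Ring1 gene expression raised more than 2-fold over untreated cells in both replicates at either tested dose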;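 note: Ring1 transcript normalised to actin housekeeping signal by TaqMan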
# esBAF Fgf4 qPCR: represses Fgf4 in mouse ESCs, confirming esBAF inhibition; shares compounds with esBAF inh; Fgf4 expression fold change at 33 µM; mouse ESC E14, Fgf4 mRNA qPCR fold change; stronger effect = lower value; hit rate 4% among 550; AID 743177;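 active = Fgf4 expression under 0.8 fold of control in both repeat measurements at one or both tested doses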;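 note: Fgf4 transcript normalised to actin in duplex TaqMan qPCR; cells exposed to compound for 24 h before lysis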
# Bmi1 derepress: confirmation of esBAF inhibitors: Bmi1 de-repression in mouse ESCs | shares compounds with esBAF inh | fold change at 33 µM | 550 tested, under 10 active | mouse ESE14 ES cells, Bmi1 mRNA qPCR fold; stronger effect = higher value;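 active = Bmi1 expression fold change above 6 at either tested concentration, seen in replicate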;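 note: higher fold means more Bmi1 de-repression and stronger esBAF inhibition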
# A549 tox SP: A549 cell cytotoxicity. AID 743188. 550 tested, under 10 active. plate reader. cell viability change % (negative = cytotoxic), % at 25 µM, hits read low. shares compounds with esBAF inh
# HepG2 tox SP: kills or reduces viability of HepG2 cells. shares compounds with esBAF inh. HepG2 cytotoxicity, plate reader; stronger effect = lower value. activity change, negative = inhibition, % at 25 µM. hit rate 4% among 550. AID 743189; in the data active = activity change below about -50%
# HEK293 tox SP: HEK293 cell cytotoxicity at single point. AID 743190. shares compounds with esBAF inh. activity change, negative = inhibition, % at 25 µM, hits read low. plate reader. hit rate 3% among 550; in the data active = activity change below about -38%, passing the limit was not always enough
# Alpha artifact: counter-screen for NSD2 inhibitors: AlphaScreen artifacts | AlphaScreen artifact counterscreen, preloaded methylated H4 peptide | shares compounds with NSD2 HMT inh | AID 1053174 | hit rate 9.4% among 1,500 | AC35, µM (series often up to 10 µM), for the others: at the top dose activity change, negative = signal loss
# Starred values were filed as active, the others as inactive; · = not tested or not shown. Unless noted, the rule behind the calls is not given here.
SMILES,NSD2 HMT inh,esBAF inh,Wnt bcat act,MITF act,CASP6 VEID inh,Xi reactivation,Alpha artifact,others
CCCCCSc1cc(OC)c(CCNC)cc1OC,61.0*,-6.3,-1.2,-3.4,·,·,-17.2%,
CC(C)c1ccc(N2C(=O)NC(=O)/C(=C\C=C\c3ccco3)C2=O)cc1,94.2*,·,-5.6,·,30.1,0.2,-8.3%,
COC(=O)[C@H]1[C@H](CO)[C@H]2Cn3c(ccc(C4=CCCCC4)c3=O)[C@@H]1N2Cc1cccnc1,·,1.4,·,·,-3.1,0.0,·,
O=C(Nc1ccc2c(c1)OCO2)c1cn(Cc2ccc(F)cc2)nn1,4.7,33.1,·,39.1,·,·,·,
CCCCCn1c(N)c(C(=O)NCc2cccs2)c2nc3ccccc3nc21,82.8*,·,·,·,·,·,4.4%,
COc1ccc(CC2c3cc(OC)c(OC)cc3CCN2C)cc1O (centres undefined),·,-0.2,1.6,13.0,5.4,-0.1,·,
CCCCn1c(NC(=O)c2ccco2)c(C(=O)OCC)c2nc3ccccc3nc21,174.9*,-2.4,·,-1.9,·,·,2.2%,
O=C(Cc1ccccn1)N1CCCCN2[C@H](CO)[C@H](c3ccc(-c4ccccc4F)cc3)[C@@H]2C1,·,8.6,·,·,-5.8,0.1,·,
CN1C(=O)C(=Cc2c(OCc3cnc(Cl)s3)ccc3ccccc23)C(=O)N(C)C1=O,36.9,49.9*,5.5,33.7,5.1,-0.1,·,
Cc1cccc(C(O)(C(=O)O)c2ccccc2)c1 (centres undefined),-0.5,·,-3.3,-6.3,0.0,0.3,·,
COc1cc2c(cc1OC)-c1c(OC)c(OC)cc3c1C(C2)N(C)CC3 (centres undefined),·,-7.0,2.5,1.2,68.5*,·,·,
Cc1ccc(/C=C2\C(=O)NC(=S)N(c3ccc(F)cc3)C2=O)o1,31.5,3.0,-0.4,·,40.6*,0.0,·,
CCN(CC)c1ccc(/C=C2\C(=O)NC(=S)N(C)C2=O)o1,1.8,5.8,37.3*,·,-4.9,0.0,·,
Nc1ccccc1C(=O)OCCc1ccccc1,·,17.3,67.6*,85.4*,-2.8,·,·,
Fc1ccc(Cn2nnnc2C(c2ccc(Cl)cc2)N2CC=C(c3ccc(F)cc3)CC2)cc1 (centres undefined),50.8*,-7.8,-5.1,6.4,-0.6,0.0,-0.7%,
CN(C)c1ccc(/C=C/c2cc[n+](C)c3ccccc23)cc1,62.0*,-58.5,-6.2,-81.7,-18.5,0.0,·,
COc1ccc(C#Cc2ccc([C@@H]3[C@H]4CN(C(=O)Cc5cccnc5)CCCCN4[C@H]3CO)cc2)cc1,·,·,·,·,0.2,0.0,·,
Cc1cc(/C=C2\C(=O)NC(=O)N(c3cccc(F)c3)C2=O)c(C)n1-c1cc(C(=O)O)cc(C(=O)O)c1,81.1*,·,-11.1,-0.5,29.0,-0.1,-9.4%,
CCCCNC(=O)c1c(N)n(Cc2ccc3c(c2)OCO3)c2nc3ccccc3nc12,68.3*,-4.4,-1.4,-14.2,-1.1,·,-6.1%,
O=C(Cc1ccccc1)N1CC2(C1)[C@H](c1ccccc1)[C@H](CO)N2Cc1cccc(F)c1,·,·,·,·,-0.4,0.1,·,
O=C(c1cc2ccccc2oc1=O)N1CCC2(CC1)OCCO2,64.6*,·,·,-0.7,·,·,-4.5%,
CC1(C)CN=C(Nc2nc3ccccc3s2)S1,1.6,50.4*,·,73.1,·,·,·,
Cn1c(O)c(Cc2ccc(OCc3ccccc3)cc2)c(=O)n(C)c1=O,1.9,14.7,33.3*,43.9,1.1,0.0,·,
COC(=O)[C@@H]1[C@@H](CO)[C@@H]2Cn3c(ccc(-c4ccccc4OC)c3=O)[C@H]1N2Cc1ccccc1,·,2.6,·,·,·,0.3,·,
O=C(NC1CN2CCC1CC2)c1cccc(Cl)c1 (centres undefined),-1.3,-3.9,0.1,10.5,-22.6,0.0,·,
SMILES,NSD2 HMT inh,esBAF inh,Wnt bcat act,MITF act,CASP6 VEID inh,Xi reactivation,Alpha artifact,others
COCC(=O)N1[C@@H]2c3ccc(C4=CCCC4)c(=O)n3C[C@H]1[C@H](CO)[C@H]2C(=O)OC,·,-3.1,·,·,4.4,0.2,·,
CCc1cc(OC)c(CCN)cc1OC,·,·,-0.7,·,-1.7,·,·,
Cn1c(=O)[nH]c2nncnc2c1=O,53.7*,·,0.7,-5.7,43.0*,-0.2,-3.3%,
O=C(Cc1ccccc1)N1C[C@H]2[C@@H](c3ccccc31)[C@@H](CO)N2Cc1ccccc1,·,0.3,·,·,·,0.2,·,
COc1ccc(OC(=O)N(C)C[C@@H]2OCc3ccccc3-c3c(n(C)c4ccccc34)C(=O)N([C@@H](C)CO)C[C@H]2C)cc1,·,·,·,·,4.0,0.0,·,
COc1ccc(N2C(=O)NC(=O)/C(=C\c3ccc([N+](=O)[O-])s3)C2=O)cc1,51.4*,·,-0.2,-17.5,52.3*,0.0,-1.8%,
COc1ccc(-c2nc3ccccc3c(=O)o2)cc1,0.2,49.8*,7.0,19.0,0.6,-0.1,·,
CC(C)N1C(=O)/C(=C/C=C/c2ccco2)C(=O)N(Cc2ccco2)C1=O,107.3*,-0.4,12.2,-71.9,·,·,8.46µM*,
COC(=O)C[C@@H]1CC[C@H]2NC[C@@H](O)COC[C@@H]2O1,·,-13.1,·,·,·,0.4,·,
CCCCn1c(N)c(C(=O)OCC2CCCO2)c2nc3ccccc3nc21 (centres undefined),82.9*,11.9,-2.3,-6.1,9.1,·,0.6%,
O=C(C1CCN(c2nc3ccc(Br)cc3s2)CC1)N1CCC2(CC1)OCCO2,-3.2,64.1*,·,19.5,·,·,·,
COCCCn1c(N)c(C(=O)NCCC(C)C)c2nc3ccccc3nc21,108.7*,-8.7,·,·,·,·,5.2%,
CCCCCn1c(=O)c(C(=O)Nc2ccccc2Cl)c(O)c2ccccc21,·,99.5*,-2.6,·,-1.8,0.1,·,Ring1 derepress=1.22;esBAF Fgf4 qPCR=0.959;Bmi1 derepress=1.16;A549 tox SP=3.6;HepG2 tox SP=-23.0;HEK293 tox SP=-15.3
CC(C)NC(=O)N1C[C@@H]2N[C@H](C1)C2c1ccccc1 (some centres undefined),·,·,·,·,·,0.3,·,
O=C1CNC[C@@H]2[C@@H](c3ccc(Br)cc3)[C@H](CO)N12,·,·,·,·,-0.1,0.0,·,
